Source: ChEMBL document CHEMBL1153319, “Dancing of the second aromatic residue around the 6,8-diazabicyclo[3.2.2]nonane framework: influence on sigma receptor affinity and cytotoxicity” (J Med Chem, 2009)

Columns and labels:
[1] = target: Sigma non-opioid intracellular receptor 1 (Homo sapiens, UniProt Q99720); experiment: Binding affinity to sigma 1 receptor
In short: (§1)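 Guinea pig brain homogenate (about 75 µg protein) incubated with test compound, 2 nM [3H]-(+)-pentazocine (Kd 2.9 nM) in 50 mM Tris pH 7.4, 180 min at 37 °C. Nonspecific binding with 10 µM unlabeled (+)-pentazocine. Rapid filtration, water washes, solid scintillator counting. Ki by Cheng–Prusoff from six-concentration competition curves, triplicates, mean ± SEM of three experiments; single-point lines give inhibition at 1 µM.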

DAN-G = experiment: Cytotoxicity against human DAN-G cells after 96 hrs by crystal violet staining; format: functional, cell-based
In short: (§2)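 Human tumour lines from DSMZ given a 20 µM primary screen for 96 h at 37 °C. Those cutting growth >50% versus untreated controls were then tested at 5 serial dilutions (DMSO stocks) for 96 h. Remaining cell density read by crystal violet staining. IC50 from least-squares dose-response fit using concentrations giving T/C 10–90%.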

MCF7 = experiment: Cytotoxicity against human MCF7 cells after 96 hrs by crystal violet staining; format: functional, cell-based; settings: MCF7, 96 h; in short: as §2
[2] = Cytotoxicity against human LCLC-103H cells after 96 hrs by crystal violet staining; format: functional, cell-based; in short: as §2
A-427 = experiment: Cytotoxicity against human A427 cells after 96 hrs by crystal violet staining; format: functional, cell-based; settings: A-427, 96 h; in short: as §2
[3] = Displacement of [3H]1,3-ditolylguanine from sigma 2 receptor in rat liver membrane by solid scintillation analysis; format: cell membranes
5637 = experiment: Cytotoxicity against human 5637 cells after 96 hrs by crystal violet staining; format: functional, cell-based; settings: Homo sapiens, 5637, 96 h; in short: as §2
RT-4 = experiment: Cytotoxicity against human RT4 cells after 96 hrs by crystal violet staining; format: functional, cell-based; settings: RT-4, 96 h; in short: as §2
[4] = target: Sigma non-opioid intracellular receptor 1 (Cavia porcellus, UniProt Q60492); experiment: Displacement of [3H](+)-pentazocine from sigma 1 receptor in guinea pig brain membrane by scintillation analysis; format: cell membranes
Sequence of Sigma non-opioid intracellular receptor 1 (Cavia porcellus, UniProt Q60492) (Q60492 whole entry): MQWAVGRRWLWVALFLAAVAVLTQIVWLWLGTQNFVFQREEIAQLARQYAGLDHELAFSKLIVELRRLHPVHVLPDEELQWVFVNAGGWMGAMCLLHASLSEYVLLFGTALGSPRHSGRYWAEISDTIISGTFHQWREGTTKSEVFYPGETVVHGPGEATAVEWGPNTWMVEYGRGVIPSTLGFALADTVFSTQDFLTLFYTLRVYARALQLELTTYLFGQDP

[5] = Selectivity for sigma 2 receptor in rat liver membrane over sigma 1 receptor in guinea pig brain membrane; format: cell membranes
Rattus norvegicus = organism: Rattus norvegicus; experiment: Displacement of [3H]1,3-ditolylguanine from sigma 2 receptor in rat liver membrane by solid scintillation analysis at 1 uM; format: cell membranes
[6] = target: Sigma non-opioid intracellular receptor 1 (Cavia porcellus) (UniProt Q60492); experiment: Displacement of [3H](+)-pentazocine from sigma 1 receptor in guinea pig brain membrane at 1 uM by scintillation analysis; format: cell membranes; in short: as §1
Sequence of Sigma non-opioid intracellular receptor 1 (Cavia porcellus) (Q60492 whole entry): as above

[7] = Selectivity ratio of IC50 for sigma 2 receptor in rat liver membrane to IC50 for sigma 1 receptor in guinea pig brain membrane; format: cell membranes

Sequence of Sigma non-opioid intracellular receptor 1 (Homo sapiens, UniProt Q99720) (Q99720 whole entry): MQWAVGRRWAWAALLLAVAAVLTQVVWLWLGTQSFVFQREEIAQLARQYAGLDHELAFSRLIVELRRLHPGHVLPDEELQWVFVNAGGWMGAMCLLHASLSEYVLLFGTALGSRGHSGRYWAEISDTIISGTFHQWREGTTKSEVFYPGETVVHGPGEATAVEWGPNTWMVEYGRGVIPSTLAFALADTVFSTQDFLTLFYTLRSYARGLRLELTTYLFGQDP

Question: For `C=CCN1CC2[C@@H](O)CCC1CN2Cc1ccc(OC)cc1` (stereo partly drawn), which Ki [1] is on record?
Answer: 2.24 µM

Question: Which results are given for `C=CCN1C[C@@H]2[C@H](Oc3ccccc3)CC[C@H]1CN2Cc1ccc(OC)cc1`?
Answer: IC50 (DAN-G): 15.8 µM; IC50 (MCF7): 12.7 µM; IC50 [2]: > 20 µM; IC50 (A-427): 5.95 µM; Ki [3]: 0.479 µM; IC50 5637: 14 µM; IC50 (RT-4): 19.1 µM; Ki [4]: 2.12 µM; fold change (FC) [5]: 5

Question: Which IC50 (DAN-G) does the source give for `COc1ccc(CN2C[C@@H]3[C@@H](c4ccccc4)CC(=O)[C@H]2CN3Cc2ccccc2)cc1` here?
Answer: > 20 µM

Question: And the IC50 [2]?
Answer: > 20 µM

Question: What about the Activity (Rattus norvegicus) of the same compound?
Answer: 0%

Question: And the Activity [6]?
Answer: 8%

Question: What does the source list for `C=CCN1C[C@H]2c3[nH]c4ccccc4c3C[C@@H]1CN2Cc1ccc(OC)cc1`?
Answer: IC50 [2]: > 20 µM; Activity (Rattus norvegicus): 0%; IC50 (RT-4): > 20 µM; Activity [6]: 7%

Question: Which Ki [1] does the source give for `COc1ccc(CN2CC3CCC(=O)C2CN3Cc2ccccc2)cc1` (stereo not drawn) here?
Answer: 0.053 µM

Question: What does the source list for `COc1ccc(CN2C[C@H]3C(c4ccccc4)CC(=O)[C@@H]2CN3Cc2ccccc2)cc1` (single isomer, unassigned; form 1)?
Answer: Activity (Rattus norvegicus): 0%; Activity [6]: 25%

Question: With `C=CCN1C[C@@H]2c3[nH]c4ccc(OC)cc4c3C[C@H]1CN2Cc1ccc(OC)cc1` as the compound, how does the IC50 (DAN-G) read?
Answer: > 20 µM

Question: And the IC50 (MCF7)?
Answer: 25.5 µM

Question: And the IC50 [2]?
Answer: > 20 µM

Question: And the IC50 (A-427)?
Answer: 13.2 µM

Question: What about the IC50 5637 of the same compound?
Answer: 10.8 µM

Question: And the Activity (Rattus norvegicus)?
Answer: 0%

Question: And the IC50 (RT-4)?
Answer: > 20 µM

Question: What about the Ki [4] of the same compound?
Answer: 10.5 µM

Question: What does the source list for `C=CCN1C[C@H]2/C(=C\c3ccccc3)CC[C@@H]1CN2Cc1ccc(OC)cc1`?
Answer: IC50 (DAN-G): 9.82 µM; IC50 (MCF7): 7.25 µM; IC50 [2]: 17.8 µM; IC50 (A-427): 3.93 µM; Ki [3]: 0.566 µM; IC50 5637: 10.9 µM; Ratio IC50 [7]: 5; IC50 (RT-4): 14.1 µM; Ki [4]: 0.104 µM

Question: For `COc1ccc(CN2C[C@@H]3[C@H](c4ccccc4)CC(=O)[C@H]2CN3Cc2ccccc2)cc1`, which IC50 (DAN-G) is on record?
Answer: 16.1 µM

Question: And the IC50 (MCF7)?
Answer: 19.4 µM

Question: What about the IC50 [2] of the same compound?
Answer: > 20 µM

Question: And the IC50 (A-427)?
Answer: 10.3 µM

Question: What about the IC50 5637 of the same compound?
Answer: 18.3 µM

Question: What about the Activity (Rattus norvegicus) of the same compound?
Answer: 0%

Question: What about the IC50 (RT-4) of the same compound?
Answer: 20.5 µM

Question: What about the Activity [6] of the same compound?
Answer: 17%

Question: For `C=CCN1C[C@H]2c3[nH]c4ccc(OC)cc4c3C[C@@H]1CN2Cc1ccc(OC)cc1`, which IC50 (DAN-G) is on record?
Answer: > 20 µM

Question: And the IC50 (MCF7)?
Answer: > 20 µM

Question: What about the IC50 [2] of the same compound?
Answer: > 20 µM

Question: What about the IC50 (A-427) of the same compound?
Answer: 15.4 µM

Question: What about the IC50 5637 of the same compound?
Answer: 16.1 µM

Question: What about the Activity (Rattus norvegicus) of the same compound?
Answer: 44%

Question: And the IC50 (RT-4)?
Answer: > 20 µM

Question: What about the Activity [6] of the same compound?
Answer: 37%

Question: Which Activity (Rattus norvegicus) does the source give for `C=CCN1C[C@H]2N(Cc3ccc(OC)cc3)C[C@@H]1CC[C@]21Cc2ccccc2CO1` here?
Answer: 58%

Question: And the Activity [6]?
Answer: 36%

Question: For `C=CCN1C[C@@H]2[C@H](Oc3ccccc3)CC[C@H]1CN2Cc1ccc(OC)cc1OC`, which IC50 (DAN-G) is on record?
Answer: 12.5 µM

Question: What about the IC50 (MCF7) of the same compound?
Answer: 9.11 µM

Question: What about the IC50 [2] of the same compound?
Answer: > 20 µM

Question: What about the IC50 (A-427) of the same compound?
Answer: 7.09 µM

Question: And the Ki [3]?
Answer: 0.469 µM

Question: And the IC50 5637?
Answer: 11.7 µM

Question: And the IC50 (RT-4)?
Answer: 15.3 µM

Question: And the Ki [4]?
Answer: 4.05 µM

Question: What about the fold change (FC) [5] of the same compound?
Answer: 5

Question: Which Ki [1] does the source give for `COc1ccc(CN2CCN(Cc3ccccc3)[C@@H](CO)C2)cc1` here?
Answer: 0.012 µM

Question: With `C=CCN1CC2C(=O)CCC1CN2Cc1ccc(OC)cc1` (stereo not drawn) as the compound, how does the Ki [1] read?
Answer: 1.6 µM

Question: For `COc1ccc(CN2C[C@H]3C(c4ccccc4)CC(=O)[C@@H]2CN3Cc2ccccc2)cc1` (single isomer, unassigned; form 2), which Activity (Rattus norvegicus) is on record?
Answer: 0%

Question: And the Activity [6]?
Answer: 14%

Question: Which results are given for `CCCN1CC2C(=O)C[C@@H](c3ccccc3)C1CN2Cc1ccc(OC)cc1` (stereo partly drawn)?
Answer: IC50 (DAN-G): > 20 µM; IC50 (MCF7): > 20 µM; IC50 [2]: > 20 µM; IC50 (A-427): > 20 µM; IC50 5637: > 20 µM; Activity (Rattus norvegicus): 11%; IC50 (RT-4): > 20 µM; Activity [6]: 40%

Question: With `C=CCN1C[C@H]2[C@@H](Oc3ccccc3)CC[C@@H]1CN2Cc1ccc(OC)cc1` as the compound, how does the IC50 (DAN-G) read?
Answer: 10.6 µM

Question: What about the IC50 (MCF7) of the same compound?
Answer: 9.23 µM

Question: And the IC50 [2]?
Answer: > 20 µM

Question: And the IC50 (A-427)?
Answer: 6.29 µM

Question: What about the Ki [3] of the same compound?
Answer: 0.862 µM

Question: What about the IC50 5637 of the same compound?
Answer: 9.79 µM

Question: And the IC50 (RT-4)?
Answer: 17.9 µM

Question: And the Activity [6]?
Answer: 29%

Question: Which IC50 (DAN-G) does the source give for `C=CCN1C[C@H]2[C@H](OCc3ccccc3)CC[C@@H]1CN2Cc1ccc(OC)cc1` here?
Answer: 12.7 µM

Question: And the IC50 (MCF7)?
Answer: 9.13 µM

Question: What about the IC50 [2] of the same compound?
Answer: 19.9 µM

Question: And the IC50 (A-427)?
Answer: 4.61 µM

Question: What about the Ki [3] of the same compound?
Answer: 6.46 µM

Question: And the IC50 5637?
Answer: 11.2 µM

Question: What about the Ratio IC50 [7] of the same compound?
Answer: 70

Question: And the IC50 (RT-4)?
Answer: 14.3 µM

Question: What about the Ki [4] of the same compound?
Answer: 0.091 µM

Question: Which results are given for `C=CCN1C[C@@H]2[C@H](OCc3ccccc3)CC[C@H]1CN2Cc1ccc(OC)cc1OC`?
Answer: IC50 (DAN-G): 4.58 µM; IC50 (MCF7): 5.81 µM; IC50 [2]: 11.1 µM; IC50 (A-427): 3.55 µM; Ki [3]: 0.4 µM; IC50 5637: 4.73 µM; IC50 (RT-4): 8.57 µM; Activity [6]: 20%; fold change (FC) [5]: 5

Question: For `CCCN1CC2C(=O)C[C@H](c3ccccc3)C1CN2Cc1ccc(OC)cc1` (stereo partly drawn), which IC50 (DAN-G) is on record?
Answer: > 20 µM

Question: And the IC50 [2]?
Answer: > 20 µM

Question: What about the Activity (Rattus norvegicus) of the same compound?
Answer: 10%

Question: What about the IC50 (RT-4) of the same compound?
Answer: > 20 µM

Question: What about the Activity [6] of the same compound?
Answer: 3%
